This is a sample that favours compounds with a hit; in the whole collection about 4.6% have one here.
Arrestin-AP2 inh: inhibitors of beta-arrestin/AP2 binding, primary screen, biochemical, GPCR trafficking, flow cytometry; FITC-arrestin peptide / GST-AP2 beads; AP2 beta2 appendage carries R879A mutation; 0.31% of 340,000 active; inhibition, % at 10 µM; AID 504490, 2011; beta-arrestin 1 C-terminal peptide binding to AP2 beta2-adaptin appendage (human);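 active = inhibition above a set limit, near 3 SD of compounds lacking own fluorescence, cut at about 54% in these data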;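 note: plate controls were DMSO wells for no effect and 5 µM unlabelled arrestin peptide for full effect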
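Material – AP2 appendage R879A on GSH beads · Buffer or medium – PBS with 0.05% Tween 20 and 0.1% BSA · Probe or stimulus – fluorescein-tagged arrestin peptide at 50 nM final · Incubation – compound with beads 12 min RT, then probe 1 h RT · Detection – high-throughput flow cytometry of beads, ex 488, em 535 nm · Evaluation – percent response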
PolyA inh: polyadenylation inhibitors in yeast reporter cells, primary screen, luminescence, S. cerevisiae | S. cerevisiae SKY197-pL101 polyadenylation reporter, beta-gal luminescence; efflux-impaired pdr1/pdr3 knockout yeast; score 100 = 6 SD above DMSO | activity score, % at 12 µM | 0.02% of 300,000 active;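 active = lowest replicate activity score at least 50, where 100 means six control SD above control mean; inconclusive = lowest score under 50 but half or more replicates reach 50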;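 note: yeast exposed to compound for 9 h at 30 °C; higher score means more reporter readthrough which indicates perturbed polyadenylation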
NLRP3 yeast inh: NALP3 inflammasome inhibitors in reconstituted yeast, primary screen, luminescence, uHTS; Yeast reconstituted NLRP3/ASC/caspase-1, beta-gal luminescence, 24 h; inhibition, % at 10 µM; 0.39% of 330,000 active; AID 2825, 2010;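 active = inhibition of 50% or more; inactive = inhibition below 50%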;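 note: plate controls were induced DMSO wells for no effect and uninduced yeast grown without galactose for full effect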
ALR inh: inhibitors of human ALR sulfhydryl oxidase, primary screen, biochemical, H2O2 detection, HRP-luminol luminescence, single point; 3.8% of 290,000 active; FAD-linked sulfhydryl oxidase ALR (Homo sapiens), P55789; purified ALR, DTT oxidation; inhibition, % (test concentration not listed);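 active = mean replicate inhibition above about 79%, with every replicate also reaching it, limit read from the data; inconclusive = only one of the two criteria met; inactive = mean below limit and not every replicate reaching it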
DSG3 Ab inh: inhibitors of pemphigus antibody binding to DSG3, primary screen, biochemical, bead-based, flow cytometry, scFv-GFP; AID 588358, 2011; Desmoglein-3 (Homo sapiens), P32926; 0.48% of 310,000 active; binding (percent of control), % at 10 µM; DSG3-coupled beads, scFv-anti-DSG3-GFP binding; active compounds read low;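 active = binding more than 3 SD below its plate's average and above zero; inconclusive = below that plate limit but binding exactly zero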;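 note: hits lower antibody fragment binding to DSG3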
Target sequence (P32926 whole entry, looked up, the tested form may be a part): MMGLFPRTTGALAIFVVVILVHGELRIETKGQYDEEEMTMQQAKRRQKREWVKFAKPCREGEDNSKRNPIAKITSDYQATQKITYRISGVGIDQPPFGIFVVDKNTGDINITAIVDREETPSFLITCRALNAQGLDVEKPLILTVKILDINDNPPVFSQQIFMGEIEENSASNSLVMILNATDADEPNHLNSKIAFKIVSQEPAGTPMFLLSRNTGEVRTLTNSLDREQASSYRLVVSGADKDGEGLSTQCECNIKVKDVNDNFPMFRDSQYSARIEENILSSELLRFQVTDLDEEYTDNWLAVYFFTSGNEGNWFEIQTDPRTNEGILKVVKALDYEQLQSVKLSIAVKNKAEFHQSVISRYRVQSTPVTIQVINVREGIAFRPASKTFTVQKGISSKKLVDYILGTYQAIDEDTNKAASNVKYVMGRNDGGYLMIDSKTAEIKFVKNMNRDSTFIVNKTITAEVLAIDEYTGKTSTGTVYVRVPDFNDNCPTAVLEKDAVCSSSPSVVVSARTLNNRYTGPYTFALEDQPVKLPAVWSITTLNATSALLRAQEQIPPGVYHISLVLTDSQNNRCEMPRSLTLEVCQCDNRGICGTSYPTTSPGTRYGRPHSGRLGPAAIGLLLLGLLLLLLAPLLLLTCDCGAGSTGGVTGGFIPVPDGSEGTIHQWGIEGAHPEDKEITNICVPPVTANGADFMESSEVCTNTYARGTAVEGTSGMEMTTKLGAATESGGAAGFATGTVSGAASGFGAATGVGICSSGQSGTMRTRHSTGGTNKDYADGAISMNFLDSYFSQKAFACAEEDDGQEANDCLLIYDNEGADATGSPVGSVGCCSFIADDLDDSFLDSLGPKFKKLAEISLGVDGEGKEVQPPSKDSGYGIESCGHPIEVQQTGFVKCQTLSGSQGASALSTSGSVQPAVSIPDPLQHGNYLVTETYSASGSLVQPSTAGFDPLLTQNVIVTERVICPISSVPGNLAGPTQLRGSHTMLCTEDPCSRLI
NALP1 inh: NALP1 inflammasome inhibitors in reconstituted yeast, colorimetric, S. cerevisiae, triplicate retest. inhibition, % at 10 µM. 0.61% of 280,000 active. S. cerevisiae NALP1/ASC/caspase-1 growth, X-gal OD620, 72 h; in the data active = inhibition mostly above about 24%, no sharp cut-off; inactive = mostly below about 32%
Arr-AP2 CP1: inhibitors of arrestin peptide binding to AP2, confirmation, biochemical, cherry pick 1, flow cytometry beads. shares compounds with Arrestin-AP2 inh. GST-AP2 beads, FITC arrestin peptide binding; GST-fused beta2-adaptin appendage, R879A mutant. inhibition, % at 10 µM. 2% of 1,300 active;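 active = inhibition above a set limit, roughly 3 SD of non-fluorescent compound noise, cut at about 38% in these data; inactive = inhibition at or below that limit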;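 note: loss of bead fluorescence from 50 nM FITC arrestin peptide bound to appendage; 0% = negative control wells and 100% = excess unlabelled arrestin peptide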
GST GSH counter: GST-fluorescein capture on glutathione beads, confirmation, artefact control for arrestin-AP2 inhibitor project, biochemical, cherry pick 1, flow cytometry; shares compounds with Arrestin-AP2 inh; GST-fluorescein binding to GSH beads, fluorescence, counter-screen; inhibition, % at 10 µM; 2% of 1,300 active; AID 588338, 2011;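 active = inhibition above 50%, about 3 SD of the inhibition seen with non-fluorescent compounds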;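 note: fluorescein maleimide labelled GST captured on 4 micron glutathione beads; higher means more loss of bead fluorescence from quenching or blocked binding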
The depositor's hits bear a star; ? = inconclusive; nt = no result shown.

SMILES	Arrestin-AP2 inh	PolyA inh	NLRP3 yeast inh	ALR inh	DSG3 Ab inh	NALP1 inh	Arr-AP2 CP1	GST GSH counter
COc1ccc(Cn2cc3c(-c4ccc(F)cc4)nnc-3c3cc(OC)c(OC)cc32)cc1	9.6	nt	3.5	8.1	100.6	22.6	nt	nt
Cn1c(N)c(C(=O)COC(=O)c2ccc(Br)o2)c(=O)n(C)c1=O	12.9	-20.7	6.7	-7.6	103.2	-15.8	1.2	-0.2
O=C(NCC1(N2CCCCC2)CCCCC1)c1cccc(S(=O)(=O)Nc2ccc(F)cc2)c1	11.1	nt	5.1	-1.1	98.9	nt	-5.8	-3.7
CCCN(CC(=O)Nc1ccccc1C)C(=O)COc1c(Cl)cccc1Cl	3.6	9.0	31.7	-11.9	111.7	nt	nt	nt
COc1ccc(OC)c(-c2csc(NC(=O)CN3C(=O)NC4(CCCC4)C3=O)n2)c1	67.7*	-8.4	-1.2	4.9	103.0	nt	1.3	-0.6
Cc1ccc(CCCNC(=O)C2CCC(=O)N(Cc3cccc(F)c3)C2)cc1 (stereo unspecified)	8.1	-9.0	4.3	-10.1	nt	28.6	-10.1	3.0
COc1ccc(/C=C2\SC(=S)N(CCC(=O)Nc3cccc(C(=O)O)c3)C2=O)cc1	5.3	-6.1	21.9	1.7	124.5	26.3	nt	nt
Cc1c2c(nc3ccccc13)CCC(C(C)(C)C)C2 (stereo unspecified)	-21.1	3.0	21.3	0.6	105.0	8.9	nt	nt
O=C(CCN1C(=O)/C(=C/c2ccccc2)SC1=S)NNC(=O)c1cccnc1	106.4*	2.7	8.3	-20.6	nt	26.6	9.9	0.7
Cc1cc(C(=O)COc2ccc3ccc(=O)oc3c2)c(C)n1Cc1cccs1	93.9*	-14.7	11.4	87.5*	92.8	-1.3	-9.1	7.1
Clc1ccccc1CN1CCN(c2ncccn2)CC1	58.1*	9.0	15.6	3.1	110.7	-12.4	-10.1	-0.8
O=S(=O)(Nc1cc(S(=O)(=O)N2CCOCC2)ccc1NCC1CCCO1)c1ccc(F)cc1 (stereo unspecified)	7.9	nt	6.6	28.5	98.0	nt	nt	nt
COc1ccc(CCN2C(=O)CS/C2=N\NC(=O)c2ccc(C(C)(C)C)cc2)cc1OC	61.7*	-2.4	16.3	-23.8	103.0	15.3	5.2	-1.2
Cc1c(N(C(=O)c2cnccn2)C2(C(=O)NC3CCCC3)CCCCC2)c(=O)n(-c2ccccc2)n1C	55.8*	-3.9	-2.9	nt	nt	-2.7	2.0	-8.9
O=C(c1ccc2ncsc2c1)N1CCN(c2ccc(O)cc2)CC1	64.8*	-6.7	14.3	98.9*	93.1	-2.8	-8.7	-12.0
COC(=O)c1ccc(CSc2ccccc2NC(=S)Nc2cccc(SC)c2)o1	nt	nt	nt	nt	104.7	nt	nt	nt
NC(CCCCc1ccccc1)c1cccc2ccccc12 (stereo unspecified)	nt	10.9	38.5	-0.9	nt	nt	nt	nt
COc1ccc(C(=O)NNC(=O)CCCCC(=O)NNC(=O)c2ccc(OC)cc2)cc1	62.3*	0.9	7.7	-10.6	102.0	-9.4	1.2	-2.5
O=C1Nc2ccc3c(c2C1=Cc1cc2c(cc1Br)OCO2)OCO3	1.9	nt	nt	nt	95.8	nt	nt	nt
CCCS(=O)(=O)Nc1c(C(=O)O)[nH]c2ccc(OC)cc12	0.0	-0.4	11.7	?	96.8	nt	nt	nt
CCOc1ccccc1NC(=O)c1ccc(F)c(S(=O)(=O)N2CCC3(CC2)OCCO3)c1	60.8*	2.4	24.9	nt	93.4	11.5	-21.2	-6.0
COC(=O)[C@@]1(Cc2ccccc2)[C@H]2C(=O)N(C)C(=O)[C@H]2[C@H]2CN=C(SC)N21	7.2	nt	nt	nt	97.3	nt	nt	nt
O=c1cc(CO)[nH]cc1OCc1ccccc1	61.5*	9.6	15.3	1.3	102.1	11.7	-4.9	-4.6
COc1ccc2c(c1)c1ccc3c(c1n2C)C(=O)C=CC3=O	56.9*	nt	22.9	nt	90.6	3.8	32.5	3.1
COC(=O)c1ccc2c(c1)nc(C)n2CCO	32.5	2.6	26.0	-29.7	90.4	20.7	nt	nt
SMILES	Arrestin-AP2 inh	PolyA inh	NLRP3 yeast inh	ALR inh	DSG3 Ab inh	NALP1 inh	Arr-AP2 CP1	GST GSH counter
COc1ccc2cc(C(N)=O)c(=Nc3ccc(C)cc3)oc2c1	1.2	-17.9	21.7	-0.5	93.8	0.0	nt	nt
COc1ccc2[nH]c(CN3CCC(CO)(CCOc4ccccc4)CC3)c(C)c2c1	-9.0	13.6	14.0	-40.6	102.5	6.3	nt	nt
CCc1cc(C(=O)N/N=C/c2ccc(O)cc2)c2ccccc2n1	2.4	19.1	7.4	29.2	106.8	5.6	nt	nt
Cn1c(SCc2cccc(F)c2)nnc1-c1ccncc1	-15.2	4.9	20.2	-10.8	100.5	10.3	nt	nt
COc1ccc(CCNC(=O)c2cc(S(=O)(=O)N3CCOCC3)ccc2N2CCCC2)cc1OC	-11.3	-17.8	10.7	-13.8	95.1	nt	-11.4	2.5
CCCCOc1ccc(C(=O)OCC(=O)c2c(N)n(C)c(=O)n(C)c2=O)cc1	-8.5	nt	12.9	2.2	96.9	nt	-1.4	4.7
CCc1ccc2[nH]c(=O)c(CN(CCN3CCCC3)C(=O)NC3CCCCC3)cc2c1	-2.4	-6.2	-0.3	45.0	nt	0.9	17.8	1.2
Cc1cc(Nc2ccc(Cl)cc2)n(-c2cccc(Cl)c2)n1	8.7	-14.9	13.9	51.2	109.7	0.1	nt	nt
CN(C(=O)COC(=O)C1CSC2(C)CCC(=O)N12)c1ccccc1 (stereo unspecified)	22.4	5.8	8.8	-9.1	105.6	nt	9.5	1.8
O=C(CC1SC(=O)N(c2ccccc2)C1=O)Nc1ccc(Br)cc1 (stereo unspecified)	-12.5	-37.2	17.1	21.3	106.4	19.3	nt	nt
Cc1cc(-c2ccc(C(C)C)c(S(=O)(=O)N3CCC(C)CC3)c2)on1	57.6*	1.2	21.0	1.3	89.5	11.7	7.5	-6.5
Cn1c(=O)n(C)c2cc(N3CCCC3)c(NC(=O)c3cccc(F)c3)cc21	-7.0	-4.1	4.4	nt	108.7	15.5	24.8	-2.0
CC(=O)Nc1ccc(NC(=O)C(C)OC(=O)C2(c3ccccc3F)CCCC2)cc1 (stereo unspecified)	6.4	nt	16.1	nt	nt	nt	nt	nt
CCn1c(=O)n(CC)c2cc(N3CCCC3)c(NC(=O)c3ccc(C)c([N+](=O)[O-])c3)cc21	70.1*	-13.1	-11.0	65.0	100.7	24.3	-0.2	-6.7
NC(=O)NC(CC(=O)NNC(=O)c1cccs1)c1ccc(Cl)cc1 (stereo unspecified)	-8.8	nt	6.0	-2.3	95.6	nt	nt	nt

Assay outcomes: PubChem BioAssay, several laboratories
